Reference: the EternaBench riboswitch data

Test system: MS2 coat protein
Assay: apparent Kd, MS2 coat protein; higher = weaker binding; RNA-MaP array; FMN 200 µM where present
Procedure, shortened: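 Designs were transcribed by stalled E. coli RNA polymerase on Illumina sequencing-chip clusters. They were titrated with SNAP-549-labelled MS2 coat protein from 0.7 or 1.5 nM, doubling to 3 µM, without and then with constant ligand. Buffer: 100 mM Tris-HCl pH 7.5, 80 mM KCl, 4 mM MgCl2, BSA, DTT, yeast tRNA, Tween-20. Green signal was normalised to red-channel RNA signal and control-cluster median Fmax. Apparent Kd is the median of filtered per-cluster binding-curve fits.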

[1] = designed as: ON switch for flavin mononucleotide, no ligand
[2] = ligand present: flavin mononucleotide, designed as: ON switch for flavin mononucleotide
[3] = designed as: OFF switch for flavin mononucleotide, no ligand
[4] = ligand present: flavin mononucleotide, designed as: OFF switch for flavin mononucleotide

Sequence | apparent Kd [1] | apparent Kd [2] | apparent Kd [3] | apparent Kd [4]
AAUCGGGAGCAGAAGGCAUGUCAUAAAACAUGAGGAUCACCCAUGUAGUUAAGGCGAAAGCCGCAUGAGGAUAUGCUCCCGUAA | 5.61 nM | 4.69 nM | – | –
UGUUAAUAUCGAGGAUAUGUCUAGACACAUGAGGAUCACCCAUGUAUGUGUAUAGAAGGCGAUAUUAACAGCAUGUUACAUGCU | 39.9 nM | 17.5 nM | – | –
UUUUACUGAGGAUAUACAUUUUUUUAUUUAUUUAUAAUAUUACAUGAGGAUCACCCAUGUAGAAGGCAGAUUUU | – | – | 27.4 nM | 24.4 nM
GUGUCGGGAGGAUAUGCGUGGAUUGUUCUCGUAUGGUGUCUACAUGAGGAUCACCCAUGUAGAAGGUCUGGCGC | – | – | 20.8 nM | 61.1 nM
UUGGACGUCGUAGGAUAUGUAGGAUAUUCCUACAUGAGGAUCACCCAUGUUGACAUGGGAGAAGGACAGAAGGACGAUGUCCAU | 52.4 nM | 176 nM | – | –
ACCAAUGCAGGAUAUACAUGAGGAUCACCCAUGUAUAACCUACAUAGAUGAUUAUUAUGUAGAAGGGUAUUGGA | – | – | 13.2 nM | 12.9 nM
CUGAGCAGUCAAGGAUAUCACGUCGAAUAGACGUGAGAAGGUGACCAAUACAUGAGGAUCACCCAUGUAAUACAUGAAGCUCAG | 38.1 nM | 17.4 nM | – | –
CCAAGUUCGUAGGAUAUAGAUGCCUUAGGGCAAUUAGAAGGAUGGACAUGAGGAUCACCCAUGUCGGAUUCUGU | – | – | – | 18 nM
GGUGUGAGGCAGGAUAUGCUAUAUGUUCGUAAUGCAGAAGGGUCUACAUGAGGAUCACCCAUGUGUGCGGUUGA | – | – | 172 nM | 413 nM
AGUGCGUAUGUGAGGAUAUGCUGGUCCUUGGCUCGGCAGAAGGCACAUGAGGAUCACCCAUGUGGUGUCGUACC | – | – | 33 nM | 151 nM
AGGUGACAUGAGGAUCACCCAUGUCAGGAUAUAUACACUGGCGACGUGACGUCGGCAGAUAGAAGGGACAAAGU | – | – | 17.2 nM | 20 nM
GCUAGUAUUGCAGGAUAUUGAGAAUAAUUAUUACAAGAAGGGCAUAACAUGAGGAUCACCCAUGUAUUCCUUAGUGAUACUAGC | – | – | 6.24 nM | 6.07 nM
GCGAUUAAGUAGAAGGUACGUUAUAAGUCAAUGUAAGGAUAUACUGACAUGAGGAUCACCCAUGUUUAAUUUGUUUACUGUCGC | 7.34 nM | 5.7 nM | – | –
AAUAACAGAGGAUAUACUAUUUUAUGUGUUUAUUGUUUUAAACAUGAGGAUCACCCAUGUAGAAGGCUGAAUAA | – | – | 29.3 nM | 44.3 nM
UUGAUUAUACAAGGAUAUCAAUUGUAUACAAGUCUUACAUGAGGAUCACCCAUGUUAAAUUUUUUUGAGAAGGUGUGUUUUCAG | 32.2 nM | 29.5 nM | – | –
AAAAGCAAAGGAUAUACAUGAGGAUCACCCAUGUAAAAAAGAAAAGAGUAUAUGGCAUGUAGAAGGUUGCGUGG | – | – | 34.5 nM | 49.8 nM
GUCUACCUAGGAUAUACAUGAGGAUCACCCAUGUACAGUUUCGUCUAGGGAUACUCGCGUAGAAGGAGGUAGAU | – | – | 32.2 nM | 22.9 nM
GUAUUGAGAUAAGGAUAUAAGUCUAUGACAUGAGGAUCACCCAUGUGUGUUUUAGAAGGUAUUUCGGUAAUAUUGUUACAGUAA | 17.7 nM | 9.95 nM | – | –
CGUGCUUAUGUAGGAUAUGGUUAUCUAUGUCUAGUUACUAGACAUAGAUAACCAGAAGGACAUGAGGAUCACCCAUGUUGCACG | – | – | 8.28 nM | 15.5 nM

Sequence | apparent Kd [1] | apparent Kd [2] | apparent Kd [3] | apparent Kd [4]
UCGAGUCAUGAGAAGGACUGAUGUUACAUGAGGAUCACCCAUGUCAUGGGUAGGAUAUCAUUGACACGGCUGUACCUCUCUUAC | 196 nM | 47.7 nM | – | –
AAAAGGUCAGGAUAUGCCCUCCUGGUGGAAAAGCCUGGUGGGCAGAAGGGACAUGAGGAUCACCCAUGUAAAAA | – | – | 60.8 nM | 81.8 nM
AAUUUUGCAGGAUAUGCGCAGCGUUUAGCCACACUAUGGAAACAUGAGGAUCACCCAUGUAGAAGGGCAGAGAU | – | – | 26.4 nM | 20.8 nM
AGUCGGAGCAGAGGAUAUAUACAUGAGGAUCACCCAUGUAAAUGAAUAAGCUGGAAACAGCAAGUAUAGAAGGCUGCUCCGACA | – | – | 14.5 nM | 16.2 nM
GGGAAUAAACCCGUCUCCGCUCAACCAGAAGGGCACGAUAAUAUUACAUGAGGAUCACCCAUGUUGCAGGAUAUGGUGAGCCUC | 191 nM | 52.9 nM | – | –
GGACAUGUCGUUUACAUGAGGAUCACCCAUGUCGAUGGACAUGAGGAUAUCGAUACAAAUUGUAUCGAGAAGGCAUGCAUGUCC | 40.8 nM | 18.5 nM | – | –
GUGACGAAUGUAGGAUAUGCUGAGGAAUACUCAGCAGAAGGACAUGAGGAUCACCCAUGUACUAUGAGUGAAUAAUAACGUCAC | – | – | 77.4 nM | 881 nM
ACUGAGGACACAGGAUAUCCGGUUAGGGUAAUCGGAGAAGGGUGACGGCAUGUAGGAAGUCACAUGAGGAUCACCCAUGUGAGA | 182 nM | 83.5 nM | – | –
UUUUAACAUGAGGAUCACCCAUGUGAGGAUAUCGAAAUUUAUAUUUAUAUUAAUUAUUCGAGAAGGCACAUUUU | – | – | 163 nM | 133 nM
GGGCAAUUAGGAUAUACAUGAGGAUCACCCAUGUGGAAGCCCGGACAGGUAAUCCACUGUAGAAGGGAUUGCGG | – | – | 14.8 nM | 15 nM
AAUAUAGAGCUGGAAUAAAACAUCACAUGAGGAUCACCCAUGUAGGAUAUCAGCACGAUAAGUGCUGAGAAGGACAUCCAGCUC | – | – | 14.9 nM | 14.1 nM
AACUCUGAGAAGGAUAUUCAAUGGGAAACGAUGGAAGAAGGUUUCACAUGAGGAUCACCCAUGUCGAAUAGUGA | – | – | 71.9 nM | 63.9 nM
UUGGACGUCGUAGGAUAUGUAGGAUAUUCCUACAUGAGGAUCACCCAUGUUGACAUGGAAGAAGGACAGAAGGACGUUGUCCAU | 404 nM | 5.74 nM | – | –
AUUAAUCAGCAGGAUAUAAGUAUCUGAUGGUGGUUAGAAGGGCUGACAUGAGGAUCACCCAUGUGCUCUUCGUG | – | – | 11.4 nM | 13.8 nM
GGGAAGUGAGGAUAUGCUGCUCGUCACUUGCGUGAUGAGUAGCAGAAGGUACAUGAGGAUCACCCAUGUAAAGA | – | – | 29.5 nM | 20.7 nM
GUAGCAUACCGAGGAUAUUCAGGGCGUGGAUAUACAUGAGGAUCACCCAUGUGGCGGAAGCCUAGGGAGAAGGCGGGCUGCUUC | 24.6 nM | 19.9 nM | – | –
UGAGCUUCAGGAUAUAUAUGGCGACCGUGAGGUCGAAGGUUACAUGAGGAUCACCCAUGUAGAAGGGAAGUUCU | – | – | 34.5 nM | 187 nM
AUUUAUGGCCAGAAGGACAUGAGGAUCACCCAUGUAGGAUAUGGACGAUUUUGCCCGGCGGUUCGUUUAGGAAGCACCGGUGGU | 11.5 nM | 7.11 nM | – | –
UACGGACAUGAGGAUCACCCAUGUGAGGAUAUCGGUACCGAUAGCAUAAUCUGCUCGGCGAGAAGGCACAGCGU | – | – | 29.8 nM | 42.8 nM

Sequence | apparent Kd [1] | apparent Kd [2] | apparent Kd [3] | apparent Kd [4]
GCUGUCGCAUGAGGAUAUGGUCAGGUUUCCUGACCAGAAGGCAUGUCAAUAGACAUGAGGAUCACCCAUGUAGUAAAGACAGCA | 447 nM | 36.4 nM | – | –
GAGUUUACGUUUGACACUUAGCGAGAGGAUAUGGAAAACAAGACAUGAGGAUCACCCAUGUACUAUCAGAAGGCUCGAGUACGA | 8.92 nM | 5.69 nM | – | –
GCCAGAGCAGGAUAUUCAAUAUUCCACAUGAGGAUCACCCAUGUCCUGCGAAAGCAGGAGGGAGAAGGGCUCUGGC | – | – | 69.5 nM | 25.5 nM
AAUUAUUUACAGAAGGAGUAAGAUUAUGUAUUACUAGGAUAUGUUCACAUGAGGAUCACCCAUGUCAAAGUAGGUUUUUUAUGU | – | – | 12.4 nM | 12.3 nM
UUACUACAUGAGGAUCACCCAUGUCAGGAUAUUGUUUAUACCUUGGAAUACGUGUCAACAAGAAGGGACUAUAU | – | – | 22.9 nM | 23.4 nM
GUUUUGUAAGAGAAGGAGGACUUCAUGAGGAUCACCCAUGUGUUAGUACUUAGGAUAUUUGACAACAUGAGGAUCACCCAUGUC | 57.8 nM | 57.9 nM | – | –
UGCAUGUUAGGAUAUGUUGUUGCGGGCGUACGCUCUCGACCACAGAAGGAACAUGAGGAUCACCCAUGUACCUC | – | – | 20.3 nM | 88.8 nM
ACACGAAAGUCAGGAUAUGUAUCAGCACGAUAGUUACAUGAGGAUCACCCAUGUUUCACGGGCCAACAGAAGGGACAGGGUGGC | 18.4 nM | 7.62 nM | – | –
UUCAGCUCGUGAGGAUAUACAUGUGCUGGAAACAGCAUUAAAUUUUUCACAUGAGGAUCACCCAUGUAGAAGGCACGAGCUGAG | – | – | 16.6 nM | 39.8 nM
CCAUGGCUGUAAGGAUAUCUCUGACAAAGUCAGAGAGAAGGUACAUGAGGAUCACCCAUGUGAGGAAAACCACAUUUGCCAUGG | – | – | 9.46 nM | 15.7 nM
UACAUGAGGAUCACCCAUGUUUUGUCGUGUAUGGUAUUUAUCUAGGAUAUCAAGUUGUUUAUUUAUGAGAAGGAGAAUAUUAAU | – | – | 34.3 nM | 38.1 nM
UCGAAAAUACAAGGAUAUCAAUUGUAGCUAAAUUCAACAUGAGGAUCACCCAUGUAACUAUGGAGUGAGAAGGUGUAGUAAUUU | 113 nM | 450 nM | – | –
UUUAUUUAGGCAGGAUAUACAUGUAUAUAUAUUUCUUUAUAUCUUAUUACAUGAGGAUCACCCAUGUAGAAGGGCCUUCUUAUC | – | – | 30.1 nM | 34.5 nM
CUAUUUUGUGCCUCAUUUACAUGAGGAUCACCCAUGUUAACUUAGGAUAUAUUUAUAUUGUUAGAGUAGAAGGAAGUACAUUUU | – | – | 162 nM | 133 nM
CUGCUCCGUGUAGGAUAUGCGUACAACCAAUAUGCAGAAGGACAUGAGGAUCACCCAUGUAUGUUAUUAUCACGUGAAGCGUCC | – | – | 22.3 nM | 61.1 nM
AGAGAUACGCUCGUCGGAAAGCGACAUGAGGAUCACCCAUGUAGAAGGCGAUGCGCAACUCGCAUUGAGGAUAUAUAGUGCAGC | – | – | 6.51 nM | 6.65 nM
UGUGUAGAGGUGAAGCGAAUUACUGAGGAUAUGACAUGAGGAUCACCCAUGUACACAUCGUCAGGUCAGAAGGCAGUGGUUCUU | – | – | 7.2 nM | 21.1 nM
CGGCGGAAAGGAUAUGCAGUAAUAUCAAAAUGUGGGCCACGACAUGAGGAUCACCCAUGUAGAAGGUUCAGCCA | – | – | 16 nM | 13.6 nM
